# In the library only some 1.3% were active in any assay of this set; here they are far more common.
# Tb hexokinase: Trypanosoma brucei hexokinase 1 inhibitors, primary screen, biochemical, G6PDH-coupled NADH absorbance, MLSCN library. hexokinase 1 [Trypanosoma brucei]. inhibition, % at 10 µM. recombinant TbHK1, G6PDH-coupled NADH A340. 220,000 compounds, 0.11% hits;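 active = inhibition of 50% or more in the single-dose primary screen; inactive = inhibition below 50%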
# S1P3 antagonist: S1P3 receptor antagonists, primary screen, cell-based; CHO S1P3 NFAT-BLA reporter, FRET fluorescence, antagonist mode; Sphingosine 1-phosphate receptor 3 (Homo sapiens), Q99500; 170,000 compounds, 0.27% hits; inhibition, % at 4.98 µM; AID 485, 2006;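 active = inhibition above the plate cutoff, the mean inhibition of test wells on that plate plus 3 SD, cut at about 28% in these data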;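 also: cells challenged with S1P at its EC80 of 0.8 µM; blue over green emission ratio from cleaved BLA substrate after 4 h stimulation; 0% = S1P-stimulated wells and 100% = unstimulated DMSO-only wells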
# Calb biofilm kill: clotrimazole potentiators killing C. albicans biofilm, primary screen, 4-compound mixtures. 120,000 compounds, 0.02% hits. inhibition, % at 7.6 µM. AID 1242, 2008. C. albicans biofilm persisters + clotrimazole, fluorescence viability; primary screen in compound mixtures of four per well;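 also: compounds exposed to preformed 24 h biofilms for 48 h; 0% = untreated biofilm control and 100% = clotrimazole plus chlorhexidine kill blank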
#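 Test system: C. albicans CAF4-2 wild-type biofilms; buffer or medium: RPMI/MOPS medium, pH 7.0; schedule: 24 h biofilm formation, then 48 h compound exposure, 37 °C; detection: Alamar Blue fluorescence; measure: percent inhibition of biofilm viability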
# S1P4 ag: S1P4 receptor agonists, primary screen, cell-based. 220,000 compounds, 0.35% hits. AID 1509, 2009. activation, % at 4.98 µM. Sphingosine 1-phosphate receptor 4 (Homo sapiens), O95977. S1P4-expressing cell line, agonist reporter assay; in the data active = activation above about 11%;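 also: 0% = DMSO vehicle and 100% = reference agonist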
# Target sequence (O95977 whole entry, looked up): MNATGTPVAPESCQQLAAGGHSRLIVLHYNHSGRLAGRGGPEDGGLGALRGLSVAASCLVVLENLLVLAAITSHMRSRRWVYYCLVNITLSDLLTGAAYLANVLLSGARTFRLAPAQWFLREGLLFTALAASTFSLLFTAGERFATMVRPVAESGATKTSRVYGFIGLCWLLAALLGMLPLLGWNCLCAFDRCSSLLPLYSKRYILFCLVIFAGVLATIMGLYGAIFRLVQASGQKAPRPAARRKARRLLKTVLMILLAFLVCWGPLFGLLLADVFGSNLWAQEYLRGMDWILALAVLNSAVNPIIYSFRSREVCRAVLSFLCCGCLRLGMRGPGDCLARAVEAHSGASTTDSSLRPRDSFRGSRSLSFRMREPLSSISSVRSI
# Dynein cargo inh: inhibitors of GR-EGFP nuclear translocation, primary screen, dynein cargo transport inhibitor project, imaging, high-content, 3617.4 mouse cells; test concentration mostly 20 µM; stimulated with dexamethasone, 1 µM; hits give low values; z-score, hits read low; 220,000 compounds, 0.47% hits; AID 1381, 2008;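 active = plate z-score of nuclear minus cytoplasmic receptor signal below a set negative limit, without overly bright fluorescence or cell loss, cut at about -3.5 in these data, passing the limit was not always enough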;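 also: z-score of nuclear minus cytoplasmic ring GR-EGFP intensity difference per well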
#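 Also added: dexamethasone, 1.0 µM final. Medium: tet-free, stripped-serum medium. Detection: fixed, Hoechst-stained cells imaged at 10x for EGFP. Read-out: nuclear-to-cytoplasmic GR-EGFP distribution per well. Times: induction 48 h, compound 1 h, agonist 30 min.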
# S1P4 antag: S1P4 receptor antagonists, primary screen, cell-based; AID 1510, 2009; Sphingosine 1-phosphate receptor 4 (Homo sapiens), O95977; S1P4-expressing cells, antagonist mode, reporter read-out; 220,000 compounds, 0.26% hits; inhibition, % at 4.98 µM; in the data active = inhibition above about 29%;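 also: 0% = wells stimulated with agonist and 100% = vehicle wells without agonist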
# Dynein inh conf: dynein cargo transport inhibitors, GR-EGFP translocation, confirmation, imaging, high-content imaging, GR-EGFP cells | shares compounds with Dynein cargo inh | 3617.4 GR-EGFP nuclear translocation imaging, dexamethasone-induced | calls only at 20 µM | 1,000 compounds, 69% hits | AID 463116, 2010;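 active = inhibition of receptor movement into the nucleus at or above a set limit in both runs, with normal cell brightness and cell count; inconclusive = limit reached in only one run, brightness and count normal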;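 also: dexamethasone at 1 µM final in well for 30 min; nuclear minus cytoplasmic GR-EGFP mean intensity difference in channel 2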
# * marks the source's active call; other numbers are inactive results; i = inactive; ? = inconclusive; / = not tested or not shown; + = active, no number.
SMILES,Tb hexokinase,S1P3 antagonist,Calb biofilm kill,S1P4 ag,Dynein cargo inh,S1P4 antag,Dynein inh conf
CN=c1scc(-c2cccs2)n1/N=C/c1ccc(O)c(O)c1O,1,1,27,3,-3.6*,-19,?
Cc1nc(N2CCN(C)CC2)c2sc(=S)n(-c3ccccc3)c2n1,-30,-2,/,1,0.81,-16,/
CCN(CC)C(=O)C12CC3CC(CC(Br)(C3)C1)C2,1,-6,9,1,-0.15,-3,/
CS(=O)(=O)c1ccc(S(=O)CC(=O)OCc2ccccc2)c([N+](=O)[O-])c1 (stereo not given),-2,-5,6,-3,-5.6,29,+
Cn1ncc(SCc2ccccc2)c(Cl)c1=O,2,-7,17,2,-1.8,5,/
Cc1ncc([N+](=O)[O-])n1CC(=O)NCc1ccccc1,-1,/,/,0,-0.79,-9,/
COc1ccc(/C=C\c2nc(=O)c3ccccc3o2)cc1,-18,-12,17,2,-3.6*,11,+
CCCCNc1c2c3c(cccc3n(C)c1=O)C(=O)c1ccccc1-2,-9,/,/,2,-5.1*,18,+
CS(=O)(=O)N1CCc2cc(NC(=O)c3ccc(Cl)cc3Cl)ccc21,10,0,10,0,0.6,-24,/
Fc1ccc2c(c1)C1C=CCC1C(c1cc3c(cc1Br)OCO3)N2 (stereo not given),1,/,/,1,-0.33,-15,/
Clc1ccc(-c2csc(-c3cccnc3)n2)s1,-7,6,15,0,-0.84,-4,/
O=C1C=CC2C(c3ccc4c(c3)OCO4)CC1N2Cc1ccccc1 (stereo not given),-9,6,11,-2,-3.8*,-15,+
NS(=O)(=O)c1ccc(NC(=S)Nc2nn(Cc3ccc(Cl)cc3Cl)cc2Cl)cc1,-1,5,13,0,-0.12,-30,/
O=C(CSc1ccsc1[N+](=O)[O-])N1CCN(c2ccccn2)CC1,-5,12,17,-1,-0.015,9,/
COc1cccc(CN2CCNC(=O)C2CC(=O)N(Cc2cnn(C)c2)C(C)C)c1 (stereo not given),0,-5,26,1,-0.33,-5,/
CC(=O)N(C)Cc1ccc(C(=O)CCl)cc1,-3,-4,-8,-4,-4.6,-11,+
N=c1n(CCN2CCCCC2)c2ccccc2n1CC(=O)c1ccc(Cl)c(Cl)c1,1,-2,13,-1,-3.6*,15,i
COc1ccc(-n2ncc(N(C)n3cccc3)c(Cl)c2=O)cc1,-9,/,/,0,-0.6,-6,/
Cc1cc(C(=O)CCl)c(C)n1-c1cccc(S(=O)(=O)N2CCOCC2)c1,-5,-8,12,0,-5.3*,-11,+
O=[N+]([O-])/C=C/c1cn(Cc2ccccc2)c2ccccc12,-7,/,/,4,-4.6*,8,?
Cc1ccc(N(C(=O)CCl)C(C(=O)NC2CCCCC2)c2cccnc2)cc1C (stereo not given),4,-10,17,2,-4.1*,2,+
CCOC(=O)c1c(C)oc2c1c(CN1CCN(C(=O)OCC)CC1)c(O)c1ccccc12,19,4,19,-1,-1.6,-11,/
O=C(c1coc(=O)c(Br)c1)N1CCC(C(O)(c2ccccc2)c2ccccc2)CC1,18,1,1,1,-4.5*,-4,+
O=C(CCl)Nc1ccc(N2CCCCCC2)cc1,9,-9,9,0,-6*,0,+
CC(=O)OCCCNc1cc(Sc2ccc(C)cc2)c2nonc2c1[N+](=O)[O-],-6,1,18,0,-4.6*,-16,i
SMILES,Tb hexokinase,S1P3 antagonist,Calb biofilm kill,S1P4 ag,Dynein cargo inh,S1P4 antag,Dynein inh conf
COc1ccc(CC(=O)n2[nH]c(=O)cc(C)c2=O)cc1OC,6,-3,22,1,-5.7*,15,?
COc1ccc(-n2cccc2/C=C/[N+](=O)[O-])cc1,-8,13,11,0,-3.8*,-5,+
O=c1c(Cl)c(Cl)cnn1Cc1nnc(-c2ccccc2Br)o1,0,-5,5,-1,-5.6*,-6,+
COc1ccc(CCNC(=O)COC(=O)C23CC4CC(CC(Br)(C4)C2)C3)cc1,21,-14,14,2,1.8,-24,/
Cn1ncc(S(=O)(=O)Cc2ccccc2)c(Cl)c1=O,-9,2,9,0,-5.2*,2,+
O=C1CSC(c2cccnc2)N1c1ccc(Cl)cc1 (stereo not given),0,-4,5,1,-0.47,3,/
O=[N+]([O-])c1cccc(-n2nnnc2CNCc2ccccc2)c1,-6,-7,19,1,-0.22,-8,/
CCCC(=O)Nc1ccc(C(=O)NNC(=S)NC(=O)c2ccc(Br)o2)cc1,3,2,15,-1,-0.62,-3,/
CC(=O)Oc1ccc(OC(C)=O)c(SCCCCCCl)c1,2,-19,19,-1,-4.6*,12,+
O=C(Cc1ccccc1)Nc1cccc(N2C(=O)C=CC2=O)c1,2,-6,-9,2,-4.7*,-12,+
OC(CNCCc1ccc(Cl)cc1)COc1ccc2ccccc2c1 (stereo not given),24,-7,17,2,-8.2*,-15,i
CCc1cc2c(=O)n(Cc3ccccc3)c(SC3CCOC3=O)nc2s1 (stereo not given),-7,-19,12,-2,0.51,0,/
O=S(=O)(c1cccc(F)c1)N1CCN(C(=S)NCc2ccccc2)CC1,-3,-20,31,2,0.81,-8,/
CCc1oc(C(=O)OC)cc1CSC(=N)N,-1,-10,11,1,0.97,3,/
CCN(CC)c1ccc(/C=N/NC(=O)C(O)(c2ccccc2)c2ccccc2)o1,-14,4,12,1,-4.9*,-12,i
CCOC(=O)C(=Cc1c[nH]c2ccc(S(=O)(=O)N(C)C)cc12)C(=O)OCC,-44,5,25,-2,-4.7*,24,+
CCOC(=O)Cc1nnc2c(Nc3ccc(C)cc3)nc3nonc3n12,-16,-32,/,0,-0.25,-9,/
